Screens: PubChem BioAssay, NMMLSC
An excerpt weighted towards active compounds, which were near 2.3% of everything screened.
ABCG2 block: human ABCG2 inhibition, ABCB1 as counter-screen | Q9UNQ0 | IgMXP3 cells, JC-1 efflux, flow cytometry | inhibition, % at 6.6 µM | 190,000 compounds, 0.1% hits;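 active = inhibition above 80%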;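 also: 0% = DMSO and 100% = nicardipine control wells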
Target sequence (Q9UNQ0 whole entry, looked up): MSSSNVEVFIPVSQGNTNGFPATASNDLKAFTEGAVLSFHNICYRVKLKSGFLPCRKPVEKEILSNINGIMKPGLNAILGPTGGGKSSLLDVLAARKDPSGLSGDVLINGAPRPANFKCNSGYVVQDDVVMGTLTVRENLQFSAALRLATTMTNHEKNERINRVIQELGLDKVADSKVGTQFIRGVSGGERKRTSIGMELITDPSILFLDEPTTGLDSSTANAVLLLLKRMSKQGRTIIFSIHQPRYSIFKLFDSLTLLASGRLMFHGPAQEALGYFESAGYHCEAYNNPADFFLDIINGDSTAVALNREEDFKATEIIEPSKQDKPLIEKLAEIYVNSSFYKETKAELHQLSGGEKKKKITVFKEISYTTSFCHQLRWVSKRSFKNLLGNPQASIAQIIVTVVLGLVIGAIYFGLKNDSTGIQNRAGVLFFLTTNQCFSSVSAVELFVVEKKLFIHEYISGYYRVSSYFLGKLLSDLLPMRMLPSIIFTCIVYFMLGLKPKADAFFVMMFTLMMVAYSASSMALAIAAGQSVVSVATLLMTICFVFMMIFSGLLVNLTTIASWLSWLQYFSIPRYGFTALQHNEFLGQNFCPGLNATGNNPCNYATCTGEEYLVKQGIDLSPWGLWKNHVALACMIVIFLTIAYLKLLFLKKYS
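Read-out basis: Efflux inhibition in percent versus controls | Test system: ABCG2 IgMXP3 and barcoded ABCB1 CCRF-Adr cell mix | Quantity: 3 million cells/mL in well | Schedule: 10 min at 25 °C | Control set: Nicardipine as high control, DMSO as low control | Reagent: JC-1 as fluorescent efflux pump substrate | Signal: Flow cytometry of retained JC-1 fluorescence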
MEKK2wt PB1 HTS: raises or lowers MEK5 binding to wildtype human MEKK2 PB1 domain. bead flow cytometry, Alexa488-MEK5 binding to MEKK2 WT; actives lie on both sides. binding response (% of control), % at 10 µM. 290,000 compounds, 1.1% hits; in the data active = binding response below about 67% or above about 130%
ABCB1 inh: inhibitors of human ABCB1 transporter, ABCG2 counter-screen | AID 1326 | inhibition, % at 6.6 µM | CCRF-Adr cells, JC-1 efflux, flow cytometry | 190,000 compounds, 0.067% hits | P08183; in the data active = inhibition above about 40%;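 also: 0% = vehicle and 100% = reference inhibitor; higher value means more JC-1 retained so stronger ABCB1 efflux block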
MEKK2mut PB1 HTS: signal of MEK5 binding to mutant human MEKK2 PB1 domain; bead flow cytometry, Alexa488-MEK5 binding to MEKK2 mutant; percent response, % at 10 µM; 290,000 compounds, 0.35% hits; in the data active = percent response above about 24%, passing the limit was not always enough
MEKK3 PB1 HTS: modulators (inhibitors or enhancers) of MEK5 binding to human MEKK3 PB1 domain; bead-based flow cytometry, Alexa488-MEK5 binding to MEKK3; actives lie on both sides; 0 = blocked by unlabeled MEK5, 100 = vehicle; binding response (% of control), % at 10 µM; 290,000 compounds, 1.4% hits; AID 1529;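 active = binding response more than 3 SD above or below the average of its plate-row segment, actives on both sides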;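 also: Alexa488 bead fluorescence after subtracting the streptavidin-only scavenger bead signal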
MEKK2wt confirm: raises or lowers MEK5 binding to wildtype human MEKK2, retest; binding response (% of control), % at 10 µM; AID 1892; 5,900 compounds, 2.4% hits; shares compounds with MEKK3 PB1 HTS; bead flow cytometry, Alexa488-MEK5 binding to MEKK2 WT; actives lie on both sides; in the data active = binding response below about 16% or above about 210%; inactive = in between
MEKK2mut-MEK5: signal of MEK5 binding to mutant human MEKK2, retest; shares compounds with MEKK3 PB1 HTS; bead flow cytometry, Alexa488-MEK5 binding to MEKK2 mutant; percent response, % at 10 µM; 5,900 compounds, 2% hits; AID 1893; in the data active = percent response mostly above about 71%, no sharp cut-off; inactive = mostly below about 38%;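 also: higher means compound restores mutant binding toward wildtype level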
MEKK3-MEK5 inh: MEKK3-MEK5 PB1 inhibition, single concentration confirmation. shares compounds with MEKK3 PB1 HTS. bead flow cytometry, Alexa488-MEK5 binding to MEKK3; active compounds read low. binding response (% of control), % at 10 µM. 5,900 compounds, 1.8% hits;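 active = binding response below 72% of control, or above a set upper limit, though filed actives all read lower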;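 also: 100% = DMSO only wells and 0% = binding blocked by excess unlabeled MEK5; lower values mean stronger disruption of MEK5 binding to MEKK3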
* marks the source's active call; other numbers are inactive results; [ ] = dose if it differs, or a comment.

Screening CCOc1nc2c(c(=O)n(C)c(=O)n2C)n1Cc1ccccc1Cl returned ABCG2 block 0, MEKK2wt PB1 HTS 76, ABCB1 inh 0, MEKK2mut PB1 HTS -7 and MEKK3 PB1 HTS 75.
CC(=O)Nc1cccc2c1C(=O)N(c1cccc(C)c1)C2=O was read as ABCG2 block 47, MEKK2wt PB1 HTS 84, ABCB1 inh 6, MEKK2mut PB1 HTS 8, MEKK3 PB1 HTS 73*[inhibitor], MEKK2wt confirm 30, MEKK2mut-MEK5 -20 and MEKK3-MEK5 inh 53*.
`O=C(NNS(=O)(=O)c1ccc2ccccc2c1)c1cccs1` gave ABCG2 block -4, MEKK2wt PB1 HTS 103, ABCB1 inh -1, MEKK2mut PB1 HTS 0, MEKK3 PB1 HTS 144*, MEKK2wt confirm 99, MEKK2mut-MEK5 -1 and MEKK3-MEK5 inh 101.
Screening O=C(/C=C/c1ccc(Cl)cc1)N1CCN(Cc2ccccc2)CC1 returned MEKK2wt PB1 HTS 101, MEKK2mut PB1 HTS 5 and MEKK3 PB1 HTS 103.
For CN(C)CCNC(=O)c1cc2c(s1)-c1ccccc1OC2 the results were ABCG2 block 1, MEKK2wt PB1 HTS 132, ABCB1 inh 0, MEKK2mut PB1 HTS 24*, MEKK3 PB1 HTS 112, MEKK2wt confirm 108, MEKK2mut-MEK5 2 and MEKK3-MEK5 inh 99.
Screening O=C(Nc1cccc2ccccc12)NC1Cc2ccccc2C1 returned MEKK2wt PB1 HTS 82, MEKK2mut PB1 HTS -10, MEKK3 PB1 HTS 73*[inhibitor], MEKK2wt confirm 111, MEKK2mut-MEK5 3 and MEKK3-MEK5 inh 98.
For Cc1ccc(CSc2nnc3ccc(-c4ccncc4)nn23)cc1 the results were ABCG2 block 3, MEKK2wt PB1 HTS 74, ABCB1 inh 0, MEKK2mut PB1 HTS -30, MEKK3 PB1 HTS 63*[inhibitor], MEKK2wt confirm 101, MEKK2mut-MEK5 3 and MEKK3-MEK5 inh 97.
C=CCn1c(-c2ccccc2)c[nH]c1=S was read as ABCG2 block 2, MEKK2wt PB1 HTS 124, ABCB1 inh 0, MEKK2mut PB1 HTS 5, MEKK3 PB1 HTS 124*, MEKK2wt confirm 104, MEKK2mut-MEK5 8 and MEKK3-MEK5 inh 104.
Screening Cc1cc2ccccc2n1CCNC(=O)c1ccc(Br)o1 returned ABCG2 block 2, MEKK2wt PB1 HTS 99, ABCB1 inh 0, MEKK2mut PB1 HTS 8, MEKK3 PB1 HTS 47*[inhibitor], MEKK2wt confirm 21, MEKK2mut-MEK5 -30 and MEKK3-MEK5 inh 53*.
Screening Nc1ccccc1NC(=O)c1ccccc1N returned ABCG2 block 1, MEKK2wt PB1 HTS 3.0*[inhibitor], ABCB1 inh 0, MEKK2mut PB1 HTS -16, MEKK3 PB1 HTS 3.0*[inhibitor], MEKK2wt confirm 100, MEKK2mut-MEK5 -6 and MEKK3-MEK5 inh 103.
S=c1[nH]cc(-c2ccccc2)n1-c1ccccc1Cl was read as ABCG2 block -4, MEKK2wt PB1 HTS 94, ABCB1 inh 0, MEKK2mut PB1 HTS -2 and MEKK3 PB1 HTS 100.
Screening Cc1ccc(C(=O)N2CCN(S(=O)(=O)c3ccc(Br)cc3)CC2)o1 returned MEKK2wt PB1 HTS 104, MEKK2mut PB1 HTS 2 and MEKK3 PB1 HTS 97.
ON=C1c2cc(OCCN3CCCCC3)ccc2-c2ccc(OCCN3CCCCC3)cc21 was read as MEKK2wt PB1 HTS 232*, MEKK2mut PB1 HTS 31*, MEKK3 PB1 HTS 117, MEKK2wt confirm 180, MEKK2mut-MEK5 48 and MEKK3-MEK5 inh 105.
Screening COc1ccc(C(=O)NCc2nnc(SCC(=O)NC3CCCC3)o2)cc1 returned MEKK2wt PB1 HTS 94, MEKK2mut PB1 HTS -1 and MEKK3 PB1 HTS 93.
Screening CCOc1cc(/C=C2/SC(=S)N(Cc3ccccc3)C2=O)ccc1O returned MEKK2wt PB1 HTS 61*[inhibitor], MEKK2mut PB1 HTS -4, MEKK3 PB1 HTS 96, MEKK2wt confirm 84, MEKK2mut-MEK5 -6 and MEKK3-MEK5 inh 101.
Screening Cc1ccccc1OCC(=O)Nc1ccc(N2CCN(C)CC2)c(Cl)c1 returned MEKK2wt PB1 HTS 101, MEKK2mut PB1 HTS 2 and MEKK3 PB1 HTS 97.
Screening Cc1c(C(=O)NCCc2ccccc2)oc2ccc(S(=O)(=O)N3CCOCC3)cc12 returned ABCG2 block 2, MEKK2wt PB1 HTS 116, ABCB1 inh 1, MEKK2mut PB1 HTS 6, MEKK3 PB1 HTS 125*, MEKK2wt confirm 104, MEKK2mut-MEK5 2 and MEKK3-MEK5 inh 102.
O=C(/C=C/c1ccco1)NC(=S)Nc1ccc(N2CCCC2)cc1 was read as ABCG2 block 15, MEKK2wt PB1 HTS 103, ABCB1 inh 0, MEKK2mut PB1 HTS 0, MEKK3 PB1 HTS 142*, MEKK2wt confirm 92, MEKK2mut-MEK5 -9 and MEKK3-MEK5 inh 96.
Screening CN(CC(=O)NCc1cccs1)S(=O)(=O)c1cccc2nsnc12 returned ABCG2 block 1, MEKK2wt PB1 HTS 3.0*[inhibitor], ABCB1 inh 0, MEKK2mut PB1 HTS -21, MEKK3 PB1 HTS 2.0*[inhibitor], MEKK2wt confirm 107, MEKK2mut-MEK5 7 and MEKK3-MEK5 inh 103.
`O=c1c2c([nH]n1-c1ccccc1)CCSC2` gave MEKK2wt PB1 HTS 105, MEKK2mut PB1 HTS 0 and MEKK3 PB1 HTS 102.
Screening CCCCc1nc2sc3c(SCCN(C)C)ncnc3c2c2c1CCC2 returned MEKK2wt PB1 HTS 152*, MEKK2mut PB1 HTS 29, MEKK3 PB1 HTS 100, MEKK2wt confirm 198, MEKK2mut-MEK5 63 and MEKK3-MEK5 inh 106.
For Cc1cc(Cl)ccc1C(=O)C1CCCN(C(=O)c2cnn(C(C)C)c2)C1 (configuration not stated) the results were MEKK2wt PB1 HTS 103, MEKK2mut PB1 HTS 4 and MEKK3 PB1 HTS 100.
